Test results reported in ChEMBL document CHEMBL4665625, “New pyrido[3,4-g]quinazoline derivatives as CLK1 and DYRK1A inhibitors: synthesis, biological evaluation and binding mode analysis” (Eur J Med Chem, 2019).

Legend:
[1] = biological target: T1, Dual specificity protein kinase CLK1 (Mus musculus, UniProt P22518); assay: Inhibition of recombinant mouse CLK1 expressed in bacteria using GRSRSRSRSRSR as substrate in presence of [gamma-33P]ATP
[2] = biological target: Dual specificity protein kinase CLK1 (Mus musculus) (UniProt P22518); assay: Inhibition of recombinant mouse CLK1 expressed in bacteria assessed as residual activity at 1 uM using GRSRSRSRSRSR as substrate in presence of [gamma-33P]ATP relative to control
Chain of Dual specificity protein kinase CLK1 (Mus musculus) (P22518 whole entry, looked up): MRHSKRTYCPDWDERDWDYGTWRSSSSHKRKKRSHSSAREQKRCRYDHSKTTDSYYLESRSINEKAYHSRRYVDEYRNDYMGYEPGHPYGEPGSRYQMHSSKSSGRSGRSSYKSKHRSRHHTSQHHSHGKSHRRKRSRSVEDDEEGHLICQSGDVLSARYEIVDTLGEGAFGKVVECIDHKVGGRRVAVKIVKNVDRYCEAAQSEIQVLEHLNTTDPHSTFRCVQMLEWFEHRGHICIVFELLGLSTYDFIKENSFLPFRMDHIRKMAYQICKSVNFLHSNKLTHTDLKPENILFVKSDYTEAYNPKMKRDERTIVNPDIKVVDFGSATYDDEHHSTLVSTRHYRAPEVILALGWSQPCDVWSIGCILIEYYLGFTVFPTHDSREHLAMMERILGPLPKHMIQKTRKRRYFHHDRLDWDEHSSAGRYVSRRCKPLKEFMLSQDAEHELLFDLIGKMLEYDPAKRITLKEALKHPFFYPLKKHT

SH-SY5Y = assay: Antiproliferative activity against human SH-SY5Y cells assessed as cell viability at 2 uM after 48 hrs by CellTiter96 AQueous assay relative to control; assay type: functional; conditions: read-out: Activity
Procedure, shortened: (§1)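 Cells grown in McCoy's 5a (HCT116), DMEM (SH-SY5Y, MDA-MB231, U-2 OS) or DMEM:F12 (hTERT-RPE1), each with 10% fetal calf serum, 2 mM L-glutamine, penicillin/streptomycin. Exposed to compound at 2 μM for 48 h; viability read by CellTiter96 AQueous per manufacturer, as % of DMSO-treated cells. Triplicate, mean ± SD; staurosporine as positive control.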

Sus scrofa domesticus [3] = species: Sus scrofa domesticus; assay: Inhibition of porcine brain CK1delta/epsilon assessed as residual activity at 10 uM using RRKHAAIGSpAYSITA as substrate in presence of [gamma-33P]ATP relative to control; assay type: tissue-based
[4] = biological target: T2, Glycogen synthase kinase-3 (Sus scrofa) (UniProt B2LUN4+I6LNT8); assay: Inhibition of porcine brain GSK-3alpha/beta assessed as residual activity at 10 uM using YRRAAVPPSPSLSRHSSPHQSpEDEEE as substrate in presence of [gamma-33P]ATP relative to control; assay type: tissue-based; conditions: Sus scrofa domesticus
U2OS = assay: Antiproliferative activity against human U2OS cells assessed as cell viability at 2 uM after 48 hrs by CellTiter96 AQueous assay relative to control; assay type: functional; conditions: read-out: Activity; procedure, shortened: as §1
[5] = biological target: T3, Cyclin-dependent kinase 5/CDK5 activator 1 (Homo sapiens) (UniProt Q00535+Q15078); assay: Inhibition of recombinant human CDK5/p25 expressed in bacteria assessed as residual activity at 1 uM using histone H1 as substrate in presence of [gamma-33P]ATP relative to control
T3 sequence (Q00535 whole entry): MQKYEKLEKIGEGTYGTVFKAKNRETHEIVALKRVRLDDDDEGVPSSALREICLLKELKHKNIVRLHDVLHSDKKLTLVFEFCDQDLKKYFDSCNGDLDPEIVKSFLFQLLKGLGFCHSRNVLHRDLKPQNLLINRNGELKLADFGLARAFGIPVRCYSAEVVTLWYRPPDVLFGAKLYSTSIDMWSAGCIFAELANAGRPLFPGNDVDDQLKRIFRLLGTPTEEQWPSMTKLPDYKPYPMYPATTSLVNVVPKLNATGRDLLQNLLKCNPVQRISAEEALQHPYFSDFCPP
T3 sequence (Q15078 99-307 partner limits assumed): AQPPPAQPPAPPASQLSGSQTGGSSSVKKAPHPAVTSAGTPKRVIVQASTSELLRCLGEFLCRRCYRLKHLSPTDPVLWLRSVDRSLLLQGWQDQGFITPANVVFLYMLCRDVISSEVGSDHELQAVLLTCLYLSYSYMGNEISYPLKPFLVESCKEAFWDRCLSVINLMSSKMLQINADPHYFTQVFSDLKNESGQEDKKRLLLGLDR
Procedure, shortened: (§2)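 Human recombinant CDK5/p25 (bacterially expressed) assayed with 0.8 μg/μl histone H1 as substrate and 15 μM [γ-33P]ATP. Residual activity versus DMSO controls, triplicate.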

[6] = biological target: Dual specificity tyrosine-phosphorylation-regulated kinase 1A (Rattus norvegicus) (UniProt Q63470); assay: Inhibition of rat DYRK1A kinase domain (1 to 499 residues) expressed in bacteria assessed as residual activity at 1 uM using KKISGRLSPIMTEQ as substrate in presence of [gamma-33P]ATP relative to control
Procedure, shortened: (§3)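 Buffer: 10 mM MgCl2, 1 mM EGTA, 1 mM DTT, 25 mM Tris-HCl pH 7.5, 50 μg/ml heparin, 0.15 mg/ml BSA.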

[7] = biological target: Dual specificity protein kinase CLK1 (Mus musculus) (UniProt P22518); assay: Inhibition of recombinant mouse CLK1 expressed in bacteria assessed as residual activity at 10 uM using GRSRSRSRSRSR as substrate in presence of [gamma-33P]ATP relative to control
[8] = biological target: T2, Glycogen synthase kinase-3 (Sus scrofa); assay: Inhibition of porcine brain GSK-3alpha/beta assessed as residual activity at 1 uM using YRRAAVPPSPSLSRHSSPHQSpEDEEE as substrate in presence of [gamma-33P]ATP relative to control; assay type: tissue-based; conditions: Sus scrofa domesticus
Procedure, shortened: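 Affinity-purified porcine brain GSK-3α/β with 0.01 µg/µl GS-1 peptide (phosphoserine-primed) as substrate and 15 µM [γ-33P]ATP. Buffer was 25 mM Tris-HCl pH 7.5, 10 mM MgCl2, 1 mM EGTA, 1 mM DTT, 50 µg/ml heparin and 0.15 mg/ml BSA. Radioactive incorporation was compared with DMSO-dilution controls, in triplicate.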

MDA-MB-231 = assay: Antiproliferative activity against human MDA-MB-231 cells assessed as cell viability at 2 uM after 48 hrs by CellTiter96 AQueous assay relative to control; assay type: functional; conditions: read-out: Activity; procedure, shortened: as §1
HCT-116 = assay: Antiproliferative activity against human HCT116 cells assessed as cell viability at 2 uM after 48 hrs by CellTiter96 AQueous assay relative to control; assay type: functional; conditions: read-out: Activity; procedure, shortened: as §1
[9] = Antiproliferative activity against hTERT-RPE1 cells assessed as cell viability at 2 uM after 48 hrs by CellTiter96 AQueous assay relative to control; assay type: cell-based, TERT-RPE1; conditions: human, read-out: Activity; procedure, shortened: as §1
[10] = Selectivity index, ratio of IC50 for recombinant mouse CLK1 expressed in bacteria to IC50 for rat DYRK1A kinase domain (1 to 499 residues) expressed in bacteria
Sus scrofa domesticus [11] = species: Sus scrofa domesticus; assay: Inhibition of porcine brain CK1delta/epsilon assessed as residual activity at 1 uM using RRKHAAIGSpAYSITA as substrate in presence of [gamma-33P]ATP relative to control; assay type: tissue-based
[12] = biological target: T4, Dual specificity tyrosine-phosphorylation-regulated kinase 1A (Rattus norvegicus, UniProt Q63470); assay: Inhibition of rat DYRK1A kinase domain (1 to 499 residues) expressed in bacteria using KKISGRLSPIMTEQ as substrate in presence of [gamma-33P]ATP; procedure, shortened: as §3
[13] = biological target: Dual specificity tyrosine-phosphorylation-regulated kinase 1A (Rattus norvegicus) (UniProt Q63470); assay: Inhibition of rat DYRK1A kinase domain (1 to 499 residues) expressed in bacteria assessed as residual activity at 10 uM using KKISGRLSPIMTEQ as substrate in presence of [gamma-33P]ATP relative to control; procedure, shortened: as §3
[14] = biological target: T3, Cyclin-dependent kinase 5/CDK5 activator 1 (Homo sapiens); assay: Inhibition of recombinant human CDK5/p25 expressed in bacteria assessed as residual activity at 10 uM using histone H1 as substrate in presence of [gamma-33P]ATP relative to control; procedure, shortened: as §2
[15] = biological target: T4, Dual specificity tyrosine-phosphorylation-regulated kinase 1A; assay: Inhibition of rat DYRK1A kinase domain (1 to 499 residues) expressed in bacteria using KKISGRLSPIMTEQ as substrate measured after 30 mins in presence of ATP by ADP-Glo kinase assay
Procedure, shortened: (§4)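 ADP-Glo luminescent kinase assay at 10 μM ATP, 30 min reaction at 30 °C; luminescence read as relative light units to derive IC50.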

[16] = biological target: T1, Dual specificity protein kinase CLK1; assay: Inhibition of recombinant mouse CLK1 expressed in bacteria using GRSRSRSRSRSR as substrate measured after 30 mins in presence of ATP by ADP-Glo kinase assay; procedure, shortened: as §4

T1 sequence (P22518 whole entry): as the sequence (P22518 whole entry, looked up) above

SMILES | IC50 [1] [µM] | Activity [2] [%] | viability at 2 µM (SH-SY5Y) [%] | Activity (Sus scrofa domesticus [3]) [%] | Activity [4] [%] | viability at 2 µM (U2OS) [%] | Activity [5] [%] | Activity [6] [%] | Activity [7] [%] | Activity [8] [%] | viability at 2 µM (MDA-MB-231) [%] | viability at 2 µM (HCT-116) [%] | viability at 48 h, 2 µM [9] [%] | Ratio IC50 [10] | Activity (Sus scrofa domesticus [11]) [%] | IC50 [12] [µM] | Activity [13] [%] | Activity [14] [%] | IC50 [15] [µM] | IC50 [16] [µM]
Nc1c2ccncc2cc2cnc(NCCCN3CCOCC3)nc12 | 0.29 | 20 | 3.6 | 24 | 6 | 6.4 | 67 | 5 | 4 | 41 | 15 | 0.8 | 0 | 12.6 | 53 | 0.023 | 6 | 23 | – | –
CCN(CC)CCCNc1ncc2cc3cnccc3c(N)c2n1 | 0.16 | 21 | – | 45 | 22 | – | 68 | 24 | 2 | 61 | – | – | – | – | 68 | 0.08 | 2 | 20 | – | –
CN(C)CCCNc1ncc2cc3cnccc3c(N)c2n1 | 0.12 | 14 | 0 | 61 | 10 | 0 | 77 | 17 | 1 | 36 | 0.4 | 0 | 0 | – | 96 | 0.12 | 1 | 34 | – | –
Nc1c2ccncc2cc2cnc(NCCCN3CCCC3)nc12 | – | 26 | 92.2 | 23 | 23 | 33 | 86 | 25 | 4 | 50 | 22 | 21 | 52 | – | 69 | 0.09 | 1 | 44 | – | –
Nc1c2ccncc2cc2cnc(NCCN3CCOCC3)nc12 | – | 27 | – | 34 | 24 | – | 52 | 17 | 4 | 76 | – | – | – | – | 77 | – | 1 | 10 | 0.197 | –
CN1CCN(CCCNc2ncc3cc4cnccc4c(N)c3n2)CC1 | 0.117 | 8 | 0.1 | 30 | 4 | 0.1 | 49 | 4 | 6 | 35 | 3.6 | 0 | 0 | 5.9 | 61 | 0.02 | 1 | 15 | – | –
O=[N+]([O-])c1c2ccncc2cc2cnc(NCCCN3CCOCC3)nc12 | 0.12 | 14 | 54 | 38 | 15 | 27 | 100 | 68 | 3 | 76 | 39 | 16.8 | 31 | – | 100 | – | 10 | 60 | – | –
CNc1ncc2cc3cnccc3c(N)c2n1 | – | 9 | – | 60 | 40 | – | 33 | 27 | 1 | 79 | – | – | – | – | 85 | – | 1 | 3 | – | 0.274
CN1CCN(CCNc2ncc3cc4cnccc4c(N)c3n2)CC1 | 0.21 | 21 | 62 | 70 | 22 | 13 | 88 | 19 | 4 | 44 | 21.7 | 6.1 | 19.4 | – | 100 | 0.12 | 2 | 55 | – | –
